Assay results published in publication PMC4128068 (British Journal of Pharmacology, 2014).

Columns and labels:
human CFTR = conditions: 20 µM; oocyte expression system; ref Stahl et al., 2012; cited from earlier work
[1] = target: CFTR-like Cl− conductance (Mus musculus, UniProt P26361); assay type: cell-based
How it was run: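 Ruptured whole-cell patch clamp on cultured kidney DCT cells. CFTR current activated with forskolin (1–10 µM); once fully developed (3–4 min), test compound was perfused at rising concentrations (0.5, 1, 5, 10 µM). Holding potential −40 mV; eleven 400-ms steps from −100 to +100 mV in +20 mV increments. Current read 350 ms after pulse onset; mean ±SEM of six to eight cells.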

PS120 cells = assay: MTT assay on non–CFTR-expressing cells; assay type: cell-based, hamster; conditions: 24 h
How it was run: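 PS120 cells in 1% serum were exposed to increasing test compound concentrations for 24 h. They were then incubated 1 h with 0.5 mg mL−1 MTT in phenol red-free DMEM:F12 with 5% serum at 37°C. Cells were lysed in 10% SDS/0.01 N HCl overnight and OD read at 562 nm. Values were normalised to vehicle, means (SEM) of eight experiments.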

[2] = test system: Ca2+-dependent Cl− conductance (CaCC); assay: whole-cell patch-clamp, ionomycin-activated CaCC in CFTR-expressing kidney cells; assay type: cell-based, mouse
How it was run: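 Ruptured whole-cell patch clamp on kidney cells, with the NMDGCl pipette solution (5 EGTA, 5 MgATP, pH 7.4). CaCC was activated with 2 µM ionomycin, and test compound (1, 5, 10 µM) was perfused once current peaked. Cells were held at −40 mV with 400 ms steps from −100 to +120 mV. Slopes (+60 to +120 mV) were normalised to the uninhibited maximum; 5–6 cells. IC50 came from Hill fits.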

[3] = test system: kidney PCT cells (CFTR-expressing); assay: MTT assay on CFTR-expressing cells; assay type: cell-based, mouse; conditions: 24 h
[4] = test system: kidney PCT cells (CFTR-expressing); assay: LIVE/DEAD cell viability/cytotoxicity assay; assay type: cell-based, mouse; conditions: 24 h
How it was run: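 Confluent mouse kidney PCT monolayers in 1% serum were exposed to the test compound (0.5–50 µM) for 24 h. Live cells were stained with calcein-AM (green) and dead cells with […] (red). Green and red pixels were quantified on three micrographs per well. Values were normalised to 100% live cells in controls, as means ±SEM of 3–6 experiments.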

[5] = target: T1, volume-sensitive outwardly rectifying Cl− conductance (VSORC) (Mus musculus, UniProt Q80WG5); assay type: cell-based; conditions: CFTR-expressing cells
T1 sequence (Q80WG5 1-810): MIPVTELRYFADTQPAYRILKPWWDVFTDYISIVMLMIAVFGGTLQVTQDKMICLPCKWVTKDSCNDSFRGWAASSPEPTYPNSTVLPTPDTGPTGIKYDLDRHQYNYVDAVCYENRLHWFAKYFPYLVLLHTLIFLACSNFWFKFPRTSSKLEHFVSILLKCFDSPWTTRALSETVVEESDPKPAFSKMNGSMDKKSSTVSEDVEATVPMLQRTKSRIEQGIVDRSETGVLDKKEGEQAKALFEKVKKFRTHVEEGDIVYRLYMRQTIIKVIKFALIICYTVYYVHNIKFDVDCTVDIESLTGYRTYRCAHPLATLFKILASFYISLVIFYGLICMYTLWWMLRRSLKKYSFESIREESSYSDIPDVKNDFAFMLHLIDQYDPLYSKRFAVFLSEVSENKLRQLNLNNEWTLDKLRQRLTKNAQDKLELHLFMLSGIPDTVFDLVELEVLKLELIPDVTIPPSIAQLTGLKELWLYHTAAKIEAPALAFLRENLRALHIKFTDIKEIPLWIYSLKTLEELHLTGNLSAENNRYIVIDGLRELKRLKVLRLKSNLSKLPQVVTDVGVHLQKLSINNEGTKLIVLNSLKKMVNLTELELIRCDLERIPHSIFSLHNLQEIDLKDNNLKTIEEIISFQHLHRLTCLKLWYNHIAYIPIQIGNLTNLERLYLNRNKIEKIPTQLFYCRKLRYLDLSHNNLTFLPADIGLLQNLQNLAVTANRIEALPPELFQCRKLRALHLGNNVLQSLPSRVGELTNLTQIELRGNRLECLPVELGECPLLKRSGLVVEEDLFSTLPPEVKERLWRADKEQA
How it was run: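 Ruptured whole-cell patch clamp on kidney cells. Pipette: 140 mM NMDGCl, 10 HEPES pH 7.4, 5 EGTA, 5 MgATP. VSORC was activated by switching from a mannitol-containing NMDGCl bath (320–330 mOsm) to a mannitol-free one (285–290 mOsm). Test compound (0.5–10 µM) was perfused after 3–4 min. Cells were held at −40 mV with 400 ms steps from −100 to +100 mV. Slopes (−100 to −60 and +60 to +100 mV) were normalised to the hypotonic maximum; 5–6 cells.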

[6] = test system: shark 'CFTR-like' protein; conditions: 25 µM; oocyte expression system; ref Stahl et al., 2012; cited from earlier work

Sequence of CFTR-like Cl− conductance (P26361 whole entry, the tested form may be a part): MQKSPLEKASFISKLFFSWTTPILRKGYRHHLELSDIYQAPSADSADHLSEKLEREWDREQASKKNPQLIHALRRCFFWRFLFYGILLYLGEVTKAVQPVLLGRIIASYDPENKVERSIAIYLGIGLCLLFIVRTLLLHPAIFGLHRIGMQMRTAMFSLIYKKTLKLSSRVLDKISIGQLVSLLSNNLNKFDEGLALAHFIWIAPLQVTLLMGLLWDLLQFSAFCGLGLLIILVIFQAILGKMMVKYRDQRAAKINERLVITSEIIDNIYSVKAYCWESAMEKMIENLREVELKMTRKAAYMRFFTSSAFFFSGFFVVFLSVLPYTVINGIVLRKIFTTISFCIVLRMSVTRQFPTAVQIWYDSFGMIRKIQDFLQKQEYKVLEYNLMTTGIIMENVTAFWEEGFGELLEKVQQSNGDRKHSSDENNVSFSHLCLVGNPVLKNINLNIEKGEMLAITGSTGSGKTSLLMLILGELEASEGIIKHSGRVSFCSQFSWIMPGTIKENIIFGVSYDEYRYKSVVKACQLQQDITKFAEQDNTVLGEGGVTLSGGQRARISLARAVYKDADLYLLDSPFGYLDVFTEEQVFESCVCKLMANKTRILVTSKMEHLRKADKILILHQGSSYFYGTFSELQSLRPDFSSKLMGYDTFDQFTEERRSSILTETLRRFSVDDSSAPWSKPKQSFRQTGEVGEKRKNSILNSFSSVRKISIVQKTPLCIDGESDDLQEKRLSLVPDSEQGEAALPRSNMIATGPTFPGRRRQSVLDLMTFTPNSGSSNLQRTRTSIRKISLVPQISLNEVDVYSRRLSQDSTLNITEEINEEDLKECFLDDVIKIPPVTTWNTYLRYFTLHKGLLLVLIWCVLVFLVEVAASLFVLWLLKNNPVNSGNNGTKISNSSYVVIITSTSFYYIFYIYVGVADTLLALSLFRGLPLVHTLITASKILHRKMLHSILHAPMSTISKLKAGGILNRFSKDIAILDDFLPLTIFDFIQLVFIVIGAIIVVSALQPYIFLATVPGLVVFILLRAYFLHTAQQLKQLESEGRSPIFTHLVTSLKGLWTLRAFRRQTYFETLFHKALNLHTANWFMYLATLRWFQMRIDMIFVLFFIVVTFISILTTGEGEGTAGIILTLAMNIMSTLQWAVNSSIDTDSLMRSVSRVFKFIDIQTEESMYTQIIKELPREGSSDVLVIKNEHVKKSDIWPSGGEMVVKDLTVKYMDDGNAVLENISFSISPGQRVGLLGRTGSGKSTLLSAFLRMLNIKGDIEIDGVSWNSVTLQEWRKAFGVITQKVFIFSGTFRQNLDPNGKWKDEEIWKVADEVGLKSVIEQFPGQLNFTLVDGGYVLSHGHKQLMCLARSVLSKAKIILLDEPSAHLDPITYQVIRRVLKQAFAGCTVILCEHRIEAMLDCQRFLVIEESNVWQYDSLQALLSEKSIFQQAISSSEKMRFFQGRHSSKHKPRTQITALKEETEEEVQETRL

inhibition of the remaining fraction of the VSORC current ([5]; 100 µM, after CFTRinh-172) | SMILES | inhibition of human CFTR (human CFTR) [%] | inhibition of the CFTR conductance ([1]; 5 µM) | concentration of maximal inhibition of the CFTR-like current ([1]; forskolin-activated, tested 0.5, 1, 5, 10 µM) [µM] | concentration decreasing cell viability (MTT) (PS120 cells) [µM] | inhibition of the CaCC ([2]; 5 µM) | effect on the CaCC ([2]; up to 10 µM, ionomycin 2 µM) | effect on cell viability (MTT) ([3]; 20 µM and even 10 µM) | effect on cell viability (MTT) ([3]; 50 µM) | effect on cell viability (live/dead labelling) ([4]; 50 µM) | effect on cell viability (live/dead labelling) ([4]; 1 to 20 µM) | inhibition of VSORC ([5]; 10 µM, negative and positive potentials) [%] | IC50 ([5]; read-out: IC50 towards VSORC-mediated Cl− currents, either at negative or positive potentials) [µM] | effect on VSORC conductance ([5]; up to 1 µM) | inhibition of shark 'CFTR-like' protein [6] [%]
 | O=C(O)c1ccc(C=C2SC(=S)N(c3cccc(C(F)(F)F)c3)C2=O)cc1 [CFTRinh-172, 3-[(3-trifluoromethyl)phenyl]-5-[(4-carboxyphenyl)methylene]-2-thioxo-4-thiazolidinone] | ~50 | full inhibition | 5 | 5 | no noticeable inhibition | did not affect | marked effect | dramatic decrease of the cell viability | induced cell death | no significant effect on cell viability | ~50 | 12 | did not affect | 10
completely inhibited | O=C(O)c1cc([N+](=O)[O-])ccc1NCCCc1ccccc1 [NPPB, 5-nitro-2-(3-phenylpropylamino)-benzoic acid] |  |  |  |  |  |  |  |  |  |  |  |  |  | 
